{"data": "Measurements pooled from the literature", "mode": "inhibitor", "rep main protease": "Replicase polyprotein 1ab, main protease (rep, Severe acute respiratory syndrome coronavirus 2, UniProt P0DTD1)", "rep papain-like protease": "Replicase polyprotein 1ab, papain-like protease (rep, Severe acute respiratory syndrome coronavirus 2, UniProt P0DTD1)", "note": "Compare with care: the assays were run in different laboratories."}
{"Compound": "Cc1cc(NC(=O)c2cc3c(=O)n4cccc(C)c4nc3n2C)ccc1Br", "target": "rep main protease", "assay": "enzyme activity", "conditions": "1 mM", "inhibition": "82%"}
{"Compound": "O=c1cc(-c2ccc(O)cc2)oc2cc(O)c(O)c(O)c12", "target": "rep main protease", "assay": "enzyme activity", "conditions": "10 µM", "inhibition": "90.7%"}
{"Compound": "O=C(Nc1cccc(C(F)(F)F)c1)c1ccc([N+](=O)[O-])o1", "target": "rep main protease", "assay": "enzyme activity", "conditions": "20 µM", "inhibition": "1.47%"}
{"Compound": "CCC(CC)COC(=O)[C@H](C)N[P@](=O)(OC[C@H]1O[C@@](C#N)(c2ccc3c(N)ncnn23)[C@H](O)[C@@H]1O)Oc1ccccc1", "target": "Replicase polyprotein 1ab, polymerase (rep, Severe acute respiratory syndrome coronavirus 2, UniProt P0DTD1)", "assay": "enzyme activity in cells", "system": "HEK-293T", "conditions": "10 µM", "inhibition": "87%"}
{"Compound": "Oc1ccc(/C=C/c2cc(O)cc(O)c2)cc1", "target": "rep main protease", "assay": "enzyme activity, FRET", "conditions": "10 µM, 10 min", "inhibition": "> 50%"}
{"Compound": "O=C1NCc2c1cccc2C(=O)N[C@H](CNC(=O)c1ccnc2[nH]ncc12)c1ccccc1", "target": "rep main protease", "assay": "enzyme activity", "conditions": "5 µM", "inhibition": "10%"}
{"Compound": "COc1cc(C[C@@H](C)[C@@H](C)Cc2ccc(O)c(OC)c2)ccc1O", "target": "rep papain-like protease", "assay": "enzyme activity, FRET", "conditions": "8 µM", "inhibition": "56.4%"}
{"Compound": "O=C(Nc1ccccc1)Nn1cnnc1", "target": "rep main protease", "assay": "enzyme activity", "conditions": "20 µM", "inhibition": "-7.8%"}
{"Compound": "O=C(O)[C@H]1O[C@@H](Oc2cc3oc(-c4ccc(O)cc4)cc(=O)c3c(O)c2O)[C@H](O)[C@@H](O)[C@@H]1O", "target": "rep papain-like protease", "assay": "enzyme activity", "conditions": "50 µM", "inhibition": "41.8%"}
{"Compound": "O=c1c(O)c(-c2cc(O)c(O)c(O)c2)oc2cc(O)ccc12", "target": "rep main protease", "assay": "enzyme activity", "conditions": "20 µM", "inhibition": "94.9%"}
{"Compound": "C[C@@H]1O[C@@H](OC[C@H]2O[C@@H](OCCc3ccc(O)c(O)c3)[C@H](OC(=O)/C=C/c3ccc(O)c(O)c3)[C@@H](O)[C@@H]2O)[C@H](O)[C@H](O)[C@H]1O", "target": "rep main protease", "assay": "enzyme activity", "conditions": "100 µM", "inhibition": "99.3%"}
{"Compound": "CN(C(=O)[C@H](Cc1ccccc1)NC(=O)[C@@H](NC(=O)OCc1ccccc1)C(C)(C)C)N(C#N)CCC(N)=O", "target": "rep main protease", "assay": "enzyme activity, fluorescence", "conditions": "50 µM, pH 7.2", "inhibition": "100%"}
{"Compound": "CC1(C)CC(Nc2ccc(Nc3ccccc3)cc2)CC(C)(C)N1", "target": "rep main protease", "assay": "enzyme activity", "conditions": "20 µM", "inhibition": "27.8%"}
{"Compound": "CCc1ccc(NC(=O)c2cc3c(=O)n4ccccc4nc3n2C)cc1", "target": "rep main protease", "assay": "enzyme activity", "conditions": "10 µM", "inhibition": "28%"}
{"Compound": "CC(C)=CCc1cc(-c2oc3cc(O)cc(O)c3c(=O)c2O)ccc1O", "target": "rep papain-like protease", "assay": "enzyme activity", "conditions": "8 µM", "inhibition": "59.9%"}
{"Compound": "Cn1c(C(=O)Nc2ccc(Cl)cc2)cc2c(=O)n3ccccc3nc21", "target": "rep main protease", "assay": "enzyme activity", "conditions": "10 µM", "inhibition": "14%"}
{"Compound": "Cc1cc(OCc2ccccc2)c2c(c1)C(=O)C=CC2=O", "target": "rep main protease", "assay": "enzyme activity", "conditions": "1 µM", "inhibition": "91.1%"}
{"Compound": "Cc1cccc2cc(/C=N\\c3ccc(-c4nc5ccccc5[nH]4)cc3)c(Cl)nc12", "target": "rep papain-like protease", "assay": "enzyme activity", "conditions": "10 µM", "inhibition": "10.1%"}
{"Compound": "CCOC(=O)C(Cc1c[nH]c2ccccc12)NC(=O)CCC(=O)Nc1ccc(S(N)(=O)=O)cc1 (centres unmarked)", "target": "rep main protease", "assay": "enzyme activity", "conditions": "100 µg/mL", "inhibition": "0%"}
{"Compound": "COc1ccc(OC)c2c1C(=O)C=CC2=O", "target": "rep main protease", "assay": "enzyme activity", "conditions": "10 µM", "inhibition": "78.5%"}
{"Compound": "Cc1ccc(NC(=O)Nc2cccnc2)cc1Cl", "target": "rep main protease", "assay": "enzyme activity", "conditions": "20 µM", "inhibition": "-7.73%"}
{"Compound": "Cc1ccc2nc(Cl)c(C=Nc3cc(Br)ccn3)cc2c1", "target": "rep papain-like protease", "assay": "enzyme activity", "conditions": "100 µM", "inhibition": "23.9%"}
{"Compound": "COc1cc(C)cc2c1C(=O)C=CC2=O", "target": "rep main protease", "assay": "enzyme activity", "conditions": "0.1 µM", "inhibition": "-4.4%"}
